Screens (PubChem BioAssay)
Shown are actives, neighbours in structure and some others; about 2.7% of the full set was active somewhere.
PfM18AAP inh-1 = PfM18AAP enzyme inhibition; recombinant PfM18AAP, H-Glu-NHMec fluorogenic cleavage; inhibition, % at 7.35 µM; 290,000 compounds, 1.2% hits;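 active = inhibition above the campaign mean inhibition over all tested compounds plus 3 SD, cut at about 28% in these data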;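 note: 0% = plate median of test compound wells and 100% = 2 mM ZnCl2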
RBBP9 inh = inhibitors of human serine hydrolase RBBP9; O75884; recombinant RBBP9, FP-Rh probe fluorescence polarization; inhibition, % at 7.94 µM; 220,000 compounds, 0.2% hits; AID 1515;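 active = inhibition above the campaign mean of all tested compounds plus 3 SD, cut at about 14% in these data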;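 note: plate controls were DMSO wells with RBBP9 for no effect and wells lacking RBBP9 protein for full effect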
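System: RBBP9 protein | Quantity: 2.5 µM RBBP9 dispensing solution, before mixing | Reagent: FP-Rh probe, 375 nM dispensing solution | Timing: Enzyme-compound preincubation 30 min, then probe labeling 45 min, 25 °C | Measured by: Fluorescence polarization | Read-out: % inhibition | Replication: One well per compound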
L929 necroptosis = blocks zVAD induced death of L929 cells. viability rescue, % at 10 µM. L929 zVAD necroptosis rescue, ATP luminescence, 24 h; with zVAD 60 µM. 220,000 compounds, 0.38% hits. AID 1377;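 active = activation, scaled between plate controls, above about 75%, limit read from the data; inactive = activation under that limit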;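 note: 0% = zVAD with DMSO and 100% = DMSO alone without zVAD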
p97 inhibitor = blocks human p97 ATPase activity; AID 1481; 220,000 compounds, 0.42% hits; P55072; recombinant p97 ATPase, Kinase-Glo ATP luminescence, 3 h; inhibition, % at 8 µM; in the data active = inhibition above about 15%;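 note: 0% = DMSO vehicle and 100% = wells lacking enzyme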
Target sequence (P55072 whole entry, looked up): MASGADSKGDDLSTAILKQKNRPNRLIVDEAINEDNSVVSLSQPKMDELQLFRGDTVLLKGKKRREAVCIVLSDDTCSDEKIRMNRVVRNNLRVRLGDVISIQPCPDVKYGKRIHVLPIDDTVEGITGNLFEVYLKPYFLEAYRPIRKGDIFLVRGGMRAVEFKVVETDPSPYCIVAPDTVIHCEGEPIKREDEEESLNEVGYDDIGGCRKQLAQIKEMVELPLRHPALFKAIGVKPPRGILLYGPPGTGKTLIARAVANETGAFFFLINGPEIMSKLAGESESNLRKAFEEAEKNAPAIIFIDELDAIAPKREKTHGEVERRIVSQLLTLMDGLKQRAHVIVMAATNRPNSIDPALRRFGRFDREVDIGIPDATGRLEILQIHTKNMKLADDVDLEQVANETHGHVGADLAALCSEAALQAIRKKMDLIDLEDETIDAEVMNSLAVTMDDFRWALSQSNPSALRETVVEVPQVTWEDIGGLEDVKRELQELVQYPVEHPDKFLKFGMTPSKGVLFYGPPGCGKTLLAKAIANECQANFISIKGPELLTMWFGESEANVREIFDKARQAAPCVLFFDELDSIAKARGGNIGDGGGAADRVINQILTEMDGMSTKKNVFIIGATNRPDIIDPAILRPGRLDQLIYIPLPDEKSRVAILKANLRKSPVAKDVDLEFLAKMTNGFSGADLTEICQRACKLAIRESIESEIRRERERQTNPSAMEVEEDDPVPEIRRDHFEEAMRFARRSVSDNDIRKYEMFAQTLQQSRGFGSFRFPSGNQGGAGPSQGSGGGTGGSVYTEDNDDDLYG
TNF death inh = blocks TNF-alpha induced death of Jurkat FADD-/- cells; Jurkat FADD-/- TNF necroptosis rescue, ATP luminescence, 24 h; 0 = TNF only, 100 = no-TNF cells; activation (protection from cell death), % at 10 µM; 220,000 compounds, 0.068% hits; AID 463075;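 active = activation, meaning protection from cell death, of at least 50% relative to plate controls; inactive = activation below 50%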;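 note: necroptosis triggered by 40 ng/mL TNF-alpha added together with compound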
Wee1 degr inh = inhibitors of human Wee1 degradation. 220,000 compounds, 1.2% hits. HeLa Luc-Wee1K328M stability, luciferase luminescence; 100% = proteasome inhibitor MG132 effect. P30291. reporter increase, % at 5 µM;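 active = activation above the mean of all tested compounds plus 3 SD, set per screening run, cut at about 8.8% in these data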;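 note: cells exposed to compound for 20 h before luminescence read; 0% = DMSO alone and 100% = MG132 at 30 µM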
PfM18AAP inh-2 = confirmation of Plasmodium falciparum M18 aspartyl aminopeptidase inhibitors | AID 2170 | shares compounds with PfM18AAP inh-1 | recombinant PfM18AAP, H-Glu-NHMec fluorogenic cleavage | inhibition, % at 7.35 µM | 2,400 compounds, 28% hits;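 active = mean inhibition over replicate wells above the hit cutoff set for the earlier primary screen, cut at about 29% in these data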;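 note: 0% = median of test compound wells and 100% = 2 mM ZnCl2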
CTSL1 confirm = counter-screen for PFM18AAP inhibitors: confirmation of human cathepsin L inhibitors | purified cathepsin L1, Z-Leu-Arg-MCA fluorescence | shares compounds with PfM18AAP inh-1 | inhibition, % at 5.96 µM | 2,400 tested, under 10 active | AID 2178;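 active = average inhibition across replicates above the hit cutoff set in the earlier primary screen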;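 note: 0% = median of test compound wells and 100% = Z-Phe-Ala-diazomethylketone 1 µM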
* = called active by the depositor.

O=C(CSc1nc2ccccc2s1)NNC(=O)Nc1ccc(Cl)c(Cl)c1 was read as PfM18AAP inh-1 52*, RBBP9 inh -11, L929 necroptosis 0, p97 inhibitor 2, TNF death inh -2, Wee1 degr inh -1, PfM18AAP inh-2 -22 and CTSL1 confirm 3.
CC(/C=N/N1C(=O)CSC1=S)=C\c1ccccc1 was read as PfM18AAP inh-1 42*, RBBP9 inh 0, L929 necroptosis 1, p97 inhibitor 4, TNF death inh 1, Wee1 degr inh 1, PfM18AAP inh-2 -19 and CTSL1 confirm -3.
`CN(C)c1ccc(N=Cc2cccn2C)cc1` gave PfM18AAP inh-1 58*, PfM18AAP inh-2 -24 and CTSL1 confirm -4.
CSc1sc(-c2ccnc(SCC(=O)C(C)(C)C)n2)c2c1C(=O)CC(C)(C)C2 was read as PfM18AAP inh-1 35*, RBBP9 inh 6, L929 necroptosis 1, p97 inhibitor 0, TNF death inh -1, Wee1 degr inh -1, PfM18AAP inh-2 -26 and CTSL1 confirm 3.
For C(=N\Nc1ccc2nncn2n1)/c1ccco1 the results were PfM18AAP inh-1 34*, RBBP9 inh -4, L929 necroptosis 0, p97 inhibitor -3, TNF death inh 0, Wee1 degr inh -4, PfM18AAP inh-2 3 and CTSL1 confirm 2.
Screening O=C(N/N=C/c1c[nH]c2ccccc12)c1cccc(O)c1 returned PfM18AAP inh-1 3.
Screening O=C(CCS(=O)(=O)c1ccc(F)cc1)Nc1nc(-c2ccncc2)cs1 returned PfM18AAP inh-1 52*, PfM18AAP inh-2 18 and CTSL1 confirm 1.
Screening COc1cc(N=Cc2c(CO)cnc(C)c2O)cc(OC)c1OC returned PfM18AAP inh-1 35*, PfM18AAP inh-2 -13 and CTSL1 confirm -1.
CNC(=O)/C(=C\c1ccc([N+](=O)[O-])cc1)NC(C)=O was read as PfM18AAP inh-1 5, RBBP9 inh 2, L929 necroptosis 0, p97 inhibitor 3, TNF death inh -2 and Wee1 degr inh 0.
`Cc1ccccc1OCC(=O)Nc1ccncc1` gave PfM18AAP inh-1 -9.
For O=C(NNc1nc2c(F)cc(F)cc2s1)C1=COCCO1 the results were PfM18AAP inh-1 33*, RBBP9 inh -7, L929 necroptosis 1, p97 inhibitor -3, TNF death inh 2, Wee1 degr inh -1, PfM18AAP inh-2 -5 and CTSL1 confirm 0.
CC1=NN(c2nc(-c3ccc(F)cc3)cs2)C(=O)C1 was read as PfM18AAP inh-1 10, RBBP9 inh -1, L929 necroptosis 0, p97 inhibitor 7, TNF death inh -2 and Wee1 degr inh 3.
CN=c1scc(-c2ccc(F)cc2)n1/N=C/c1ccc(O)c(O)c1 was read as PfM18AAP inh-1 54*, RBBP9 inh 2, L929 necroptosis 70, p97 inhibitor 5, TNF death inh -10, Wee1 degr inh 1, PfM18AAP inh-2 48* and CTSL1 confirm 3.
For COc1ccc(Nc2nc3c([nH]2)c(=O)[nH]c(=O)n3C)cc1 the results were PfM18AAP inh-1 35*, RBBP9 inh 0, L929 necroptosis 2, p97 inhibitor 1, TNF death inh -2, Wee1 degr inh -1, PfM18AAP inh-2 12 and CTSL1 confirm 1.
`CSCCC(NS(=O)(=O)c1ccc(C)c(C(=O)O)c1)C(=O)O` (centres undefined) gave PfM18AAP inh-1 -13, RBBP9 inh -6, L929 necroptosis 3, p97 inhibitor 3, TNF death inh 1 and Wee1 degr inh 1.
`O=C(/C=C/c1ccc(O)c(O)c1)OC1C(O)CC(OC(=O)/C=C/c2ccc(O)c(O)c2)(C(=O)O)CC1O` (centres undefined) gave PfM18AAP inh-1 76*, RBBP9 inh -6, L929 necroptosis 1, p97 inhibitor 11, TNF death inh 1, Wee1 degr inh -2, PfM18AAP inh-2 64* and CTSL1 confirm 6.
CCCOc1ccccc1/C=C(\C#N)C(=O)Nc1cccnc1 was read as PfM18AAP inh-1 5, RBBP9 inh -7, L929 necroptosis 2, p97 inhibitor 4, TNF death inh -1 and Wee1 degr inh 2.
`CC(=O)Sc1nc(-c2ccccc2)[nH]c1S(=O)(=O)c1ccc(C)cc1` gave PfM18AAP inh-1 55*, RBBP9 inh 9, L929 necroptosis 0, p97 inhibitor 4, TNF death inh -5, Wee1 degr inh 0, PfM18AAP inh-2 5 and CTSL1 confirm -5.
CC(=O)Nc1ccc(-c2csc(Nc3cc(C)ccn3)n2)cc1 was read as PfM18AAP inh-1 -10, RBBP9 inh 12, L929 necroptosis 9, p97 inhibitor -1, TNF death inh -1 and Wee1 degr inh 9.
Screening Clc1ccccc1-c1csc(Nc2cccnc2)n1 returned PfM18AAP inh-1 39*, RBBP9 inh -1, L929 necroptosis 2, p97 inhibitor 12, TNF death inh -2, Wee1 degr inh 2, PfM18AAP inh-2 -46 and CTSL1 confirm 1.
For COC(=O)Cn1c(C)nc2ccccc21 the results were PfM18AAP inh-1 -3, RBBP9 inh -2, L929 necroptosis -1, p97 inhibitor -5, TNF death inh 0 and Wee1 degr inh -1.
`COc1cc(/C=N/N=C(\N)c2nonc2N)ccc1O` gave PfM18AAP inh-1 11, RBBP9 inh -8, L929 necroptosis 0, p97 inhibitor -2, TNF death inh 0 and Wee1 degr inh -1.
For O=C(CN(Cc1ccc(Cl)cc1)S(=O)(=O)c1ccccc1)NCC1CCCO1 (centres undefined) the results were PfM18AAP inh-1 -4.
Screening COc1cccc(C(=O)COC(=O)CCC(=O)NC2CCCCC2)c1 returned PfM18AAP inh-1 -3, RBBP9 inh -6, L929 necroptosis 9, p97 inhibitor 1, TNF death inh 1 and Wee1 degr inh 0.
CCN1CCN(Cc2ccc(NC(=O)c3cc(NC(=O)c4cc(C)on4)cc(OC)c3)cc2C(F)(F)F)CC1 was read as PfM18AAP inh-1 0.
Screening CSc1sc(C(=O)OC(C)C)c2c1C(=O)CC(C)(C)C2 returned PfM18AAP inh-1 -4, RBBP9 inh -10, L929 necroptosis -1, p97 inhibitor 3, TNF death inh -1 and Wee1 degr inh -1.
`Nc1nc(Sc2ccc(C(F)(F)F)cc2[N+](=O)[O-])n[nH]1` gave PfM18AAP inh-1 63*, RBBP9 inh 3, L929 necroptosis 0, p97 inhibitor -3, TNF death inh 0, Wee1 degr inh 0, PfM18AAP inh-2 56* and CTSL1 confirm -6.
